Reference: ChEMBL document CHEMBL1124735, “Dehydrogenase binding by tiazofurin anabolites” (J Med Chem, 1990)

How the values were obtained:
Alcohol dehydrogenase [1] = target: T1, Alcohol dehydrogenase (Equus caballus, UniProt P00327+P00328); assay: In vitro inhibitory activity against horse liver Alcohol dehydrogenase
[2] = target: Glutamate dehydrogenase 1, mitochondrial (Bos taurus, UniProt P00366); assay: In vitro inhibitory activity against bovine liver glutamate dehydrogenase (GDH)
[3] = target: L-lactate dehydrogenase B chain (Sus scrofa, UniProt P00336); assay: In vitro inhibitory activity against pig heart lactate dehydrogenase (LDH)
Sequence of L-lactate dehydrogenase B chain (P00336 whole entry): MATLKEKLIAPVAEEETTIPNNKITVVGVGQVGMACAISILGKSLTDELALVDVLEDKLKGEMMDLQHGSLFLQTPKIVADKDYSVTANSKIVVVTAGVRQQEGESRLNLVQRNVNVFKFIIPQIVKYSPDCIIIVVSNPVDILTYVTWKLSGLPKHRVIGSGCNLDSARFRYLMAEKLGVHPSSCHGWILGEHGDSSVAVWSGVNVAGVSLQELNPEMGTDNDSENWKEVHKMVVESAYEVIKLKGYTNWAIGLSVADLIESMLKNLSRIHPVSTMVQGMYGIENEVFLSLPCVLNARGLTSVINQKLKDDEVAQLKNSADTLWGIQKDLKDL
Summary of the method: (§1)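 Pig heart enzymes (cytoplasmic MDH or LDH, from ammonium sulfate suspension) assayed in 0.05 M Tris HCl pH 9.0, with NAD as substrate; rates from NADH appearance by A340 (ε 6.22 mM⁻¹cm⁻¹) or fluorescence calibrated against NADH standards. Run at least in duplicate; kinetic constants from Lineweaver-Burk plots by linear regression.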

[4] = target: T2, Malate dehydrogenase, cytoplasmic (Sus scrofa, UniProt P11708); assay: In vitro inhibitory activity against pig heart cytoplasmic malate dehydrogenase (MDH); summary of the method: as §1
T2 sequence (P11708 whole entry): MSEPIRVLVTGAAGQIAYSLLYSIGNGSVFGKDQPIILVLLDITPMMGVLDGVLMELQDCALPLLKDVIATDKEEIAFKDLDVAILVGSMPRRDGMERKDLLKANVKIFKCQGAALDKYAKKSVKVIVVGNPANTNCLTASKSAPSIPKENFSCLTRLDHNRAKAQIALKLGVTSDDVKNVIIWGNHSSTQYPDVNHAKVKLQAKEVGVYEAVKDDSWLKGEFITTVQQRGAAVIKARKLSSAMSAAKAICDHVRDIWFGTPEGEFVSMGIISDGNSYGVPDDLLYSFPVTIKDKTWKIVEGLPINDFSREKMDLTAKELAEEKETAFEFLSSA

Alcohol dehydrogenase [5] = target: T1, Alcohol dehydrogenase; assay: Dissociation constant from Alcohol dehydrogenase; type: protein assay
Alcohol dehydrogenase [6] = target: T1, Alcohol dehydrogenase; assay: In vitro inhibitory activity against horse liver Alcohol dehydrogenase (ADH)

Sequence of Glutamate dehydrogenase 1, mitochondrial (P00366 whole entry): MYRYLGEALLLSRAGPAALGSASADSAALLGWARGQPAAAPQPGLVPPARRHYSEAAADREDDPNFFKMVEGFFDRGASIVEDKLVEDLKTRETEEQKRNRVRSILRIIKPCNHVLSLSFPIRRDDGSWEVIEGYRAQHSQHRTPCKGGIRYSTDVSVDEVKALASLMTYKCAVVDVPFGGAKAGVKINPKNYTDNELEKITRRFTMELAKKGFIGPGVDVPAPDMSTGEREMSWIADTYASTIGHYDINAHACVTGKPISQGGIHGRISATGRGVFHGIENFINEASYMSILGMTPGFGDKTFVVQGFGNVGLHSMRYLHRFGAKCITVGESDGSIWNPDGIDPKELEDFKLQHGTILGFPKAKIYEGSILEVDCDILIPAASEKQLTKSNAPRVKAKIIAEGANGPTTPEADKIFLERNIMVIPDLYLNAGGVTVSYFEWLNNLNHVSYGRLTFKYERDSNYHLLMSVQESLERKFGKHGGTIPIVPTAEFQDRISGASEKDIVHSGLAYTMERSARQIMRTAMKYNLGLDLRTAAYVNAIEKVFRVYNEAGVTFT

## NC(=O)c1csc([C@@H]2O[C@H](CO)[C@@H](O)[C@H]2O)n1 [TIAZOFURIN]
Alcohol dehydrogenase [1]
  Ki: > 10000 µM
[2]
  Ki: > 10000 µM

## NC(=O)c1csc([C@@H]2O[C@H](COP(=O)(O)O)[C@@H](O)[C@H]2O)n1
Alcohol dehydrogenase [1]
  Ki: 105 µM
[2]
  Ki: 65.2 µM

## NC(=O)c1ccc[n+]([C@@H]2O[C@H](COP(=O)([O-])O)[C@@H](O)[C@H]2O)c1 [BETANMN]
Alcohol dehydrogenase [1]
  Ki: > 10000 µM
[2]
  Ki: > 10000 µM

## NC(=O)c1csc([C@H]2O[C@@H](COP(=O)(O)OP(=O)(O)OC[C@H]3O[C@@H](n4cnc5c(N)ncnc54)[C@H](O)[C@@H]3O)[C@H](O)[C@@H]2O)n1
[3]
  Ki: 25.2 µM
[4]
  Ki: 36.3 µM
Alcohol dehydrogenase [5]
  Kd: 27 µM
[2]
  Ki: 4.5 µM
Alcohol dehydrogenase [6]
  Ki: 26.5 µM
